Test results published in PubChem BioAssay AID463169 (The Scripps Research Institute Molecular Screening Center, 2010).

Target: Wee1-like protein kinase (Homo sapiens) (UniProt P30291)
Experiment: Wee1 degradation inhibitors in HeLa reporter cells – cell-based, Wee1-luciferase fusion, luminescence, powder samples, late-stage follow-up (AID 463169)
Conditions: luminescence stabilization, at 0.1 µM, active compounds read high
Method in brief: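 Test system: HeLa cells transiently transfected with Wee1-luciferase fusion plasmid; Compound: single nominal dose of 100 nM (0.1 µM); Times: transfection 48 h before assay, compound exposure 20 h at 37 °C; Technique: luminescence read after luciferase detection reagent addition; Read-out: mean fold change versus DMSO vehicle; Benchmarks: DMSO-treated cells; Repeats: four replicates.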

Sequence of Wee1-like protein kinase (Homo sapiens) (P30291 whole entry K328M, the tested form may be a part): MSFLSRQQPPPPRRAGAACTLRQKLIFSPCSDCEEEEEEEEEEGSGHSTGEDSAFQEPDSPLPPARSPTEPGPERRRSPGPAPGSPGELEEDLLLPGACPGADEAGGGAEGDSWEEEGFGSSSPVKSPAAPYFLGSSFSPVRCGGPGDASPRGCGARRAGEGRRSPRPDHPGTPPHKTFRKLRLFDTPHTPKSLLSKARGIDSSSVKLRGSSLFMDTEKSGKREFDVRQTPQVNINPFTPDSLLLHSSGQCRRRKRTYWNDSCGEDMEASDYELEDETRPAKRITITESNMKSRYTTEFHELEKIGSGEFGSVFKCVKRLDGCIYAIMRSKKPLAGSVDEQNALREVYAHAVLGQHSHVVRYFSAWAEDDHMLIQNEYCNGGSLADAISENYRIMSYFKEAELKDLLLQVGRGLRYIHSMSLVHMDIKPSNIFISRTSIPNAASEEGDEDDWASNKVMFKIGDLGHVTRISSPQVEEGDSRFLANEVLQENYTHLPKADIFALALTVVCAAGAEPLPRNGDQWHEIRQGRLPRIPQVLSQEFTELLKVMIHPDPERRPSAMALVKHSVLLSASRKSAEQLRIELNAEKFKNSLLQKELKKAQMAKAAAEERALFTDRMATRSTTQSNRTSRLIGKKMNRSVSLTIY

SMILES | fold change
c1ccc2[nH]c(CNc3nc(N4CCOCC4)nc4c3ncn4-c3ccsc3)nc2c1 | 12.9
O=[N+]([O-])c1cccc2[nH]c(CNc3nc(N4CCOCC4)nc4c3ncn4-c3ccsc3)nc12 | 23.3
